A selection: hits, their analogues and other compounds. The true share with any hit is near 2.5%.
PG9 Ab binder – binds the HIV-1 gp120 antibody PG9. TR-FRET gp120-PG9 antibody binding. inhibition, % at 6.7 µM. hit rate 0.43% among 360,000. AID 624416; in the data active means inhibition above about 8.5%
MC4R barr agon – activates human MC4R beta-arrestin recruitment; P32245; U2OS MC4R beta-arrestin complementation, luminescence; percent of melanotan II response, DMSO zero; activation, % at 8.9 µM; hit rate 0.98% among 360,000;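 active means activation above a per-plate cutoff, the mean activation of sample wells on that plate plus 3 SD, cut at about 8% in these data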
MC4R antagonist – blocks human MC4R cAMP signaling; AID 540295; inhibition, % at 6.5 µM; P32245; MC4R-expressing cells, MTII-stimulated cAMP, LANCE TR-FRET; hit rate 0.48% among 360,000;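 active means inhibition above its plate's cutoff, the mean of tested wells on that plate plus 3 SD, cut at about 29% in these data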;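 further: 0% = Melanotan II alone and 100% = Melanotan II plus saturating MCL0020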
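System – human MC4R-expressing U2OS cells · Also added – Melanotan II · Dosing – one concentration, 6.5 µM nominal · Timing – 30-min compound, 1-h challenge, 1-h detection, room temperature · Measured by – Eu-cAMP/anti-cAMP TR-FRET, emission 671 nm · Replicates – singlicate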
Rev-erbA mod – Rev-erb alpha (human) modulation. activity, % at 10 µM. P20393. Rev-erbα–FITC-DNA binding, fluorescence polarization, 90 min. hit rate 0.79% among 370,000;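 active means activity above about 14%, limit read from the data; passing the limit was not always enough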;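 further: 0% = DMSO wells with 35 nM protein and 100% = DMSO wells with 750 nM protein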
Target sequence (P20393 whole entry, looked up): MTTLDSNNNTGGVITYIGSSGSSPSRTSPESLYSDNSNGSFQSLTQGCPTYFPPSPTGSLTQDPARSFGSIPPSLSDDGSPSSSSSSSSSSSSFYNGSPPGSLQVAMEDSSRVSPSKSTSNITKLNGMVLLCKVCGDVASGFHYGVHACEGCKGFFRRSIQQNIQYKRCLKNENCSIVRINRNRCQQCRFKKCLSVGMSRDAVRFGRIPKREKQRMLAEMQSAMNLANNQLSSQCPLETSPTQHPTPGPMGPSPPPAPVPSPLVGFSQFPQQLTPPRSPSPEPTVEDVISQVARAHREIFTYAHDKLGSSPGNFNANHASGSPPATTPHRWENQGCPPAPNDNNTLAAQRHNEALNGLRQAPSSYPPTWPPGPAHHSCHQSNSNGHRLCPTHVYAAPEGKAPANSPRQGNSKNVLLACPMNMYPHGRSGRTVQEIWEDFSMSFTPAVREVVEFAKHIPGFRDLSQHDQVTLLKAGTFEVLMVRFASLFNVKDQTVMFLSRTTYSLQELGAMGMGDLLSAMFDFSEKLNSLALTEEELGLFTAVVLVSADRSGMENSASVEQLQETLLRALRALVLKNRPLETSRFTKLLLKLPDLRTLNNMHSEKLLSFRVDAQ
NTR1 agonist – agonists of human neurotensin receptor NTR1 | P30989 | NTR1-U2OS beta-arrestin-GFP spot imaging, agonist mode | activation, % at 20 µM | hit rate 0.17% among 330,000 | AID 493036;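 active means activation at or above 40% of the spot to cytoplasm intensity ratio, with at least 20 cells analyzed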;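 further: 0% = DMSO without peptide and 100% = 100 nM NTR1 peptide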
MC4R barr conf – human MC4R beta-arrestin agonism confirmation; shares compounds with MC4R barr agon; hit rate 31% among 2,400; AID 602192; activation, % at 8.9 µM; U2OS MC4R beta-arrestin recruitment, luminescence; scaled DMSO 0%, Melanotan II 100%;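 active means mean activation across replicates above the hit cutoff set in the earlier primary screen, cut at about 8% in these data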
MOR DOR agonist – counter-screen for MC4R agonists: agonists of mu-delta opioid heterodimer | shares compounds with MC4R barr agon | U2OS PathHunter beta-arrestin, beta-gal luminescence; percent of deltorphin B response, DMSO zero | activation, % at 9.2 µM | hit rate 5.8% among 2,400;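 active means mean activation across replicates exceeds the hit threshold derived in the earlier primary screen, cut at about 18% in these data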;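 further: 100% = deltorphin B at 0.9 µM final and 0% = DMSO alone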
An asterisk follows results filed as active; . = not tested or not shown.

SMILES	PG9 Ab binder	MC4R barr agon	MC4R antagonist	Rev-erbA mod	NTR1 agonist	MC4R barr conf	MOR DOR agonist
O=S(=O)(Nc1nc2ccccc2nc1Cl)c1ccccc1	6	0	0	-2	1	.	.
O=C(Nc1ccccc1)Nc1cc(OCC(F)(F)F)cc(OCC(F)(F)F)c1	0	10*	17	8	.	2	8
COc1cc(/C=C2/CC/C(=C/c3ccc(O)c(OC)c3)C2=O)ccc1O	-2	55*	-12	-2	18	32*	18*
COc1ccc(-n2c(C)cc(C(=O)COC(=O)c3ccc(O)cc3O)c2C)cc1	-2	11*	9	0	4	3	11
CCOc1ccc(C(=O)Nc2ccc(N3CCN(C(=O)c4ccco4)CC3)cc2)cc1Br	1	14*	1	-15	.	3	4
O=C(COC(=O)c1ccccc1OC(F)F)Nc1ccc(N2CCCCC2)cc1	-1	11*	-2	5	1	-1	4
COC[C@@H]1CCCN1c1ccc2c(c1)OCCCN(C1CC1)S2(=O)=O	.	.	.	2	.	.	.
Cc1ccc(/C=C/C(=O)Nc2nnc(SCc3ccc(C#N)cc3)s2)o1	-2	51*	9	0	2	0	4
COc1ccc(OC)c(/C=N/NC(=O)c2cc3c(OC)cccc3[nH]2)c1	-1	3	12	-1	4	.	.
C=CC[C@@H](CC(=O)N[C@H](CO)Cc1ccccc1)C(=O)N[C@H](COC(=O)[C@@H](CC=C)CC(=O)OC(C)(C)C)Cc1c[nH]c2ccccc12	0	2	3	4	13	.	.
Nc1nccnc1C(=O)OCC(=O)N1CCN(S(=O)(=O)c2ccc(Cl)cc2)CC1	1	-2	2	-1	2	.	.
C=CCn1c(COc2ccc(C)cc2)nnc1SCc1ccc([N+](=O)[O-])cc1	.	.	.	-5	.	.	.
O=c1c2ccccc2nnn1CSc1nnc(Nc2ccccc2)s1	0	10*	2	-2	7	0	2
O=C(C1CCN(c2cncnc2)CC1)N1CCCC1	.	.	.	-3	.	.	.
COc1ccc(C2C(=O)c3ccccc3C2=Nc2ccc(Br)cc2)cc1 (stereo not drawn)	-3	26*	5	-7	6	11*	6
COc1cc(OC)nc(Nc2nc(C(N)Cc3ccc(Cl)cc3)cs2)n1 (stereo not drawn)	-2	21*	-1	-2	.	7	11
COc1ccc(OC)c(CN2C(=O)COc3ccccc3C2c2nnnn2C2CCCC2)c1 (stereo not drawn)	.	.	.	-2	.	.	.
COc1ccccc1C(=O)COC(=O)c1cc(S(=O)(=O)N2CCCCC2)ccc1N1CCOCC1	1	2	-2	-2	1	.	.
COc1ccc(-c2noc(CNC(=O)c3ccc4c(c3)OCO4)n2)cc1	1	-2	0	-2	-2	.	.
CC(=O)c1cccc(-c2cnc3c(NC=O)cc(-c4ccc(F)cc4)cn23)c1	-1	14*	5	-2	.	15*	4
Cc1ccc(C(C)C)c(OCc2ccc(C(=O)N/N=C/c3ccc(O)c(O)c3)cc2)c1	2	20*	18	1	1	9.0*	6
CCc1ccc(OCC(O)CN2CCN(c3ccccc3)CC2)cc1 (stereo not drawn)	0	11*	5	-6	0	0	9
COC(=O)[C@]12C[C@H](CC(=O)N3CCN(C(=O)C4CC4)CC3)C(=O)N(Cc3cccc4ccccc34)C1=C[C@H](C(C)(C)C)O[C@@H]2C	.	.	.	0	.	.	.
CC(C)c1ccc(NC(=O)COC(=O)/C=C/c2cccc(Br)c2)cc1	1	11*	-2	6	-2	5	3
Cc1cccc(C)c1OCC(=O)Nc1ncn[nH]1	0	0	1	-2	2	.	.
CC(C)(C)S(=O)(=O)N1Cc2cc(CO)ccc2[C@@H]1CCO	-3	.	.	-6	.	.	.
COc1ccc(C(C)=O)cc1COc1ccc(Cl)cc1Cl	0	11*	-7	-1	0	0	2
O=C(COc1ccc(Br)cc1Cl)NC(=S)Nc1ccccn1	0	1	-1	0	2	.	.
